This note sets out measurements from ChEMBL document CHEMBL4261548, “Mitochondria-targeted betulinic and ursolic acid derivatives: synthesis and anticancer activity” (Medchemcomm, 2017).

Activity calls are given as the source filed them. No cut-off for these calls is given here.

One test relates to MCF7. As to the kind of experiment: Cytotoxicity against human MCF7 cells assessed as decrease in cell viability by trypan blue test. In kind it is functional, cell-based.
In another test the test system is Splenocyte. As to the kind of experiment: Cytotoxicity against BALB/c mouse splenocytes assessed as decrease in cell viability by trypan blue test. In kind it is cell-based.
Test [1] relates to HCT-116. The test can be described thus: Induction of apoptosis in human HCT116 cells assessed as release of cytochrome C from mitochondria at 3.5 uM by SDS/PAGE analysis. The test is classed as functional, cell-based. In short, it runs like this:
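HCT116 cells at about 1 × 10^6 per 100 μl were permeabilized with 0.01% digitonin in 150 mM KCl, 1 mM MgCl2, 0.2 mM EGTA and 5 mM Tris for 10 min at room temperature. Supernatant (cytosol) and pellet (mitochondria) were separated by centrifugation. Cytochrome c in each fraction was detected by 15% SDS-PAGE and western blot.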

A short description of test [2]: Cytotoxicity against human Tet21N cells assessed as decrease in cell viability by trypan blue test. In kind it is functional, cell-based.
Test [3] concerns HCT-116. The test can be described thus: Inhibition of mitochondrial respiration in human HCT116 cells after 24 hrs in presence of oligomycin/CCCP/rotenone/antimycin. In kind it is functional, cell-based. In short, it runs like this: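 About 15 000 HCT116 cells per well adhered overnight and were treated for 24 h. They were then held 1 h at 37 °C without CO2 in unbuffered DMEM (5 mM glucose, 2 mM glutamine, pH 7.4). Oxygen consumption was measured by Seahorse XF-96: basal, then sequential oligomycin, CCCP, and rotenone plus antimycin A. Data were normalized to total protein per well.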

Test [4] deals with HCT-116. The test can be described thus: Cell cycle arrest in human HCT116 cells assessed as accumulation at sub-G1 phase by propidium iodide staining-based flow cytometric method (reference value: 0.8%). In kind it is functional. Background: In flow cytometry, cells or beads pass a laser one at a time.
Test [5] has as its system HCT-116. The test can be described thus: Inhibition of mitochondrial respiration in human HCT116 cells at 1 to 2 uM after 24 hrs in presence of oligomycin/CCCP/rotenone/antimycin. In kind it is functional, cell-based. In short, it runs like this:
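About 15 000 cells per well adhered overnight, then treated 24 h. Washed and held 1 h at 37 °C without CO2 in unbuffered DMEM (5 mM glucose, 2 mM glutamine, pH 7.4). Seahorse XF-96 oxygen consumption read: basal, then oligomycin (proton leak), CCCP (spare capacity), rotenone plus antimycin A (non-mitochondrial). Normalized to total protein per well.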

For test [6], the species on record is Homo sapiens. The test can be described thus: Induction of apoptosis in human Tet21N cells assessed as PARP cleavage at 5 to 15 uM by Western blot analysis. The test is classed as functional, cell-based. In short, it runs like this:
(§1)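 Whole-cell lysates in lysis buffer with protease inhibitors, 10 min room temperature; insoluble material cleared at 13 000 rpm, 20 min, 4 °C; equal protein loaded for SDS-PAGE and blotted; membranes blocked 1 h in 5% non-fat milk; PARP cleavage detected by ECL. HCT116 and RKO in DMEM, SK-N-BE(2) and Tet21N in RPMI 1640 with 10% FCS; Tet21N medium also hygromycin 100 μg ml–1 and geneticin 200 μg ml–1.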
On the technique in general: A western blot detects proteins with antibodies after separation by electrophoresis.

The species named for test [7] is Homo sapiens. The test can be described thus: Induction of apoptosis in human SK-N-BE(2) cells assessed as PARP cleavage at 50 uM by Western blot analysis. The test is classed as functional, cell-based. In short, it runs like this: as §1
Test [8] concerns HCT-116. The test can be described thus: Induction of apoptosis in human HCT116 cells assessed as caspase-3 cleavage using DEVD-AMC as substrate by fluorescence assay. In kind it is functional, cell-based.
A further test concerns RKO. As to the kind of experiment: Induction of apoptosis in human RKO cells assessed as PARP cleavage at 50 uM by Western blot analysis. In kind it is functional, cell-based. In short, it runs like this: as §1
Test [9] concerns HCT-116. As to the kind of experiment: Induction of apoptosis in human HCT116 cells assessed as PARP cleavage at 20 uM by Western blot analysis. In kind it is functional, cell-based. In short, it runs like this:
as §1

The species entered for test [10] is Homo sapiens. As to the kind of experiment: Induction of apoptosis in human Tet21N cells assessed as caspase-3 cleavage using DEVD-AMC as substrate by fluorescence assay. The test is classed as functional, cell-based.

In general, IC50 refers to the concentration at which inhibition is half-maximal. On to `C[C@H]1[C@H](C)CC[C@]2(C(=O)OCCOCCOCC[P+](c3ccccc3)(c3ccccc3)c3ccccc3)CC[C@]3(C)C(=CC[C@@H]4[C@@]5(C)CC[C@H](OC(=O)C(Cl)Cl)C(C)(C)[C@@H]5CC[C@]43C)[C@H]12`, for which the 50% inhibitory concentration (IC50) was 3.9 µM in the test with MCF7 (Homo sapiens, MCF7); 1.13 µM with Splenocyte; 1.18 µM in test [2] (Homo sapiens). Further, in the test on HCT-116 [1], the outcome was Active.

For `C=C(C)[C@@H]1CC[C@]2(C(=O)OCCOCCOCC[P+](c3ccccc3)(c3ccccc3)c3ccccc3)CC[C@]3(C)[C@H](CC[C@@H]4[C@@]5(C)CC[C@H](OC(=O)C(Cl)Cl)C(C)(C)[C@@H]5CC[C@]43C)[C@@H]12`, the half-maximal inhibitory concentration (IC50) with MCF7 (Homo sapiens, MCF7) is 2.31 µM; with Splenocyte it was 0.66 µM; in test [2] (Homo sapiens), 0.95 µM. Also, in the test with HCT-116 [1], the result was Active.

Regarding `C[C@H]1[C@H](C)CC[C@]2(C(=O)OCCCC[P+](c3ccccc3)(c3ccccc3)c3ccccc3)CC[C@]3(C)C(=CC[C@@H]4[C@@]5(C)CC[C@H](OC(=O)C(Cl)Cl)C(C)(C)[C@@H]5CC[C@]43C)[C@H]12`, the IC50 in the test with MCF7 (Homo sapiens, MCF7) turned out to be 2.76 µM; in the test with Splenocyte, 1.75 µM; in test [2] (Homo sapiens) it was 4.4 µM. The outcome in the test on HCT-116 [1] was Active.

In the case of `C=C(C)[C@@H]1CC[C@]2(C(=O)OCCOCCOCC[P+](c3ccccc3)(c3ccccc3)c3ccccc3)CC[C@]3(C)[C@H](CC[C@@H]4[C@@]5(C)CC[C@H](OC(C)=O)C(C)(C)[C@@H]5CC[C@]43C)[C@@H]12` [listing 1 of 2 here], the inhibition entry in the test on HCT-116 [3] was “Dose-dependent effect”. Moreover, the result with HCT-116 [1] was Active.

On to `C=C(C)[C@@H]1CC[C@]2(C(=O)OCCOCCOCC[P+](c3ccccc3)(c3ccccc3)c3ccccc3)CC[C@]3(C)[C@H](CC[C@@H]4[C@@]5(C)CC[C@H](OC(C)=O)C(C)(C)[C@@H]5CC[C@]43C)[C@@H]12.[Br-]`, for which the Activity with HCT-116 [4] was determined as 29.9%. In addition, the IC50 in the test with MCF7 (Homo sapiens, MCF7) came to 0.85 µM; in test [2] (Homo sapiens), 0.98 µM.

Regarding `C[C@H]1[C@H](C)CC[C@]2(C(=O)OCCOCCOCC[P+](c3ccccc3)(c3ccccc3)c3ccccc3)CC[C@]3(C)C(=CC[C@@H]4[C@@]5(C)CC[C@H](O)C(C)(C)[C@@H]5CC[C@]43C)[C@H]12`, the half-inhibitory concentration (IC50) in the test with MCF7 (Homo sapiens, MCF7) was 1.59 µM; in test [2] (Homo sapiens), 0.81 µM. For the same compound, the outcome in the test with HCT-116 [1] was Active.

Regarding `C=C(C)[C@@H]1CC[C@]2(C(=O)O)CC[C@]3(C)[C@H](CC[C@@H]4[C@@]5(C)CC[C@H](OC(=O)C(Cl)Cl)C(C)(C)[C@@H]5CC[C@]43C)[C@@H]12`, the IC50 with MCF7 (Homo sapiens, MCF7) stood at 15.9 µM; in [2] (Homo sapiens) it was 4.9 µM.

Turning to `C=C(C)[C@@H]1CC[C@]2(C(=O)O)CC[C@]3(C)[C@H](CC[C@@H]4[C@@]5(C)CC[C@H](O)C(C)(C)[C@@H]5CC[C@]43C)[C@@H]12` [BETULINIC ACID], the inhibition result with HCT-116 [5] is “inactive”. For the same compound, in the test on HCT-116 [4], the Activity is 2.2%. For the same compound, the outcome in the test listed under Homo sapiens [6], in the test listed under Homo sapiens [7], with RKO and in the test on HCT-116 [9] was Active. For the same compound, the IC50 in the test with MCF7 (Homo sapiens, MCF7) is more than 25 µM. Further, the outcome in the test on HCT-116 [1], in the test on HCT-116 [8] and in the test listed under Homo sapiens [10] was inactive.

As for `C=C(C)[C@@H]1CC[C@]2(C(=O)OCCOCCOCC[P+](c3ccccc3)(c3ccccc3)c3ccccc3)CC[C@]3(C)[C@H](CC[C@@H]4[C@@]5(C)CC[C@H](O)C(C)(C)[C@@H]5CC[C@]43C)[C@@H]12`, the inhibition result with HCT-116 [3] is “Dose-dependent effect”. For the same compound, the half-maximal inhibitory concentration (IC50) with MCF7 (Homo sapiens, MCF7) stood at 0.7 µM; in test [2] (Homo sapiens), 0.74 µM. Further, the outcome in the test on HCT-116 [1], in the test with HCT-116 [8] and in the test listed under Homo sapiens [10] was Active.

Consider `C[C@H]1[C@H](C)CC[C@]2(C(=O)O)CC[C@]3(C)C(=CC[C@@H]4[C@@]5(C)CC[C@H](OC(=O)C(Cl)Cl)C(C)(C)[C@@H]5CC[C@]43C)[C@H]12`, for which the IC50 was more than 20 µM in the test with MCF7 (Homo sapiens, MCF7) and more than 10 µM in test [2] (Homo sapiens).

Turning to `C=C(C)[C@@H]1CC[C@]2(C(=O)OCCCC[P+](c3ccccc3)(c3ccccc3)c3ccccc3)CC[C@]3(C)[C@H](CC[C@@H]4[C@@]5(C)CC[C@H](OC(=O)C(Cl)Cl)C(C)(C)[C@@H]5CC[C@]43C)[C@@H]12`, the IC50 is 0.8 µM with MCF7 (Homo sapiens, MCF7); 1.95 µM in the test with Splenocyte; 1.26 µM in test [2] (Homo sapiens). Besides, in the test on HCT-116 [1], the outcome was Active.

As for `C=C(C)[C@@H]1CC[C@]2(C(=O)OCCOCCOCC[P+](c3ccccc3)(c3ccccc3)c3ccccc3)CC[C@]3(C)[C@H](CC[C@@H]4[C@@]5(C)CC[C@H](OC(C)=O)C(C)(C)[C@@H]5CC[C@]43C)[C@@H]12` [listing 2 of 2 here], the half-maximal inhibitory concentration (IC50) came to 1.51 µM in the test with MCF7 (mcf7) and 1.28 µM in test [2].
